Assay results reported in ChEMBL document CHEMBL4765239, “Discovery of a Novel Highly Selective Histamine H4 Receptor Antagonist for the Treatment of Atopic Dermatitis” (J Med Chem, 2018).
Active and inactive are the calls of the source. The rule behind the calls is not given here.

What was measured:
[1] = target: Histamine H4 receptor (Homo sapiens, UniProt Q9H3N8); test: Displacement of [3H]-histamine from recombinant human histamine H4 receptor expressed in CHO-K1 cell membranes measured after 30 mins by microbeta scintillation counting method; set-up: species or system Cell membrane
[2] = tested on: Mus musculus; test: Anti-pruritus activity in oxazolone-induced Balb/c mouse model of atopic dermatitis assessed as reduction of scratching bouts at 50 mg/kg, po BID administered 30 mins prior to oxazolone challenge for 3 weeks and measured on day 25; format: functional, organism-based
How it was run: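 Female BALB/c mice (n=8), abdomen shaved. Sensitized on day 0 with topical 1% oxazolone (50 µL) in acetone/corn oil 4:1. From day 7, right ear challenged with 0.2% oxazolone (25 µL) 3 times weekly; left ear got vehicle. Oral dosing twice daily, 30 min before challenge, for 3 weeks. Scratching counted for 1 h after challenge on day 25. Ear thickness measured; ear fixed in 4% paraformaldehyde, 3 µm paraffin sections stained with H&E for epidermal thickness. Mean ± S.E.M., t-test.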

[3] = tested on: Mus musculus; test: Anti-pruritus activity in ICR mouse with substance P-induced itching assessed as reduction of scratching bouts at 50 mg/kg, po administered 30 mins prior to […] and measured upto 20 mins; format: functional, organism-based; settings: time 50.0 min
How it was run: (§1)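 Female ICR mice (n=8-10 per group), back skin clipped 24 h before. Oral dose in 20% hydroxypropyl-β-cyclodextrin given 30 min before intradermal pruritogen in saline: histamine 300 nmol, substance P 100 nmol or C48/80 100 µg. Scratching bouts counted from video for 20 min after injection. Mean ± S.E.M., Student's t-test.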

[4] = tested on: Mus musculus; test: Anti-pruritus activity in ICR mouse with histamine-induced itching assessed as free plasma concentration causing 50% reduction of scratching bouts at 10 mg/kg, po administered 30 mins prior to histamine challenge and measured upto 20 mins; format: functional; settings: time 50 min
How it was run: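 Female ICR mice, oral dose in 20% hydroxypropyl-β-cyclodextrin 30 min before intradermal histamine (300 nmol). Scratching bouts counted over 20 min from video. Free plasma concentration at Tmax was plotted against the scratching response.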

[5] = target: T1, Histamine H4 receptor (Mus musculus, UniProt Q91ZY2); test: Displacement of [3H]-histamine from recombinant mouse histamine H4 receptor expressed in CHO-K1 cell membranes measured after 30 mins by microbeta scintillation counting method; set-up: species or system Cell membrane
T1 sequence (Q91ZY2 whole entry): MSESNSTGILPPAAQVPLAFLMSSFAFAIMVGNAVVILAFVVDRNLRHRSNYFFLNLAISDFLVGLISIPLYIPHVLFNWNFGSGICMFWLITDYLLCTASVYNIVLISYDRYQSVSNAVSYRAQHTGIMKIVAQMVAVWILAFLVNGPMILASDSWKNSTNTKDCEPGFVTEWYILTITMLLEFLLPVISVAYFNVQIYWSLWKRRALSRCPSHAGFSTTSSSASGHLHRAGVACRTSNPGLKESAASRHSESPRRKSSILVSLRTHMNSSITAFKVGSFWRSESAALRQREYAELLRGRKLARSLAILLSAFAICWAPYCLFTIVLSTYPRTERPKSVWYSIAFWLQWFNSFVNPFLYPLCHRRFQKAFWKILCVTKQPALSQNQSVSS
How it was run: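 Competitive binding on CHO-K1 membranes expressing human H3R ([3H]Nα-methylhistamine) or mouse H4R ([3H]histamine). Run in 50 mM Tris-HCl pH 7.4 for 30 min at 27 °C, then filtered onto 0.5% PEI-treated glass fiber and washed three times with ice-cold buffer. Bound radioactivity read by liquid scintillation counting.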

[6] = target: T2, Histamine H4 receptor (Mus musculus) (UniProt Q91ZY2); test: Agonist activity at recombinant mouse histamine H4 receptor expressed in CHO-K1 cells assessed as stimulation of [35S]-GTPgammaS binding by scintillation proximity assay; format: functional, cell membranes; settings: Cell membrane
T2 sequence (whole entry): T1 sequence (Q91ZY2 whole entry)
How it was run: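 GTPγ35S binding on recombinant mouse H4R, run by an outside contractor. R-α-methylhistamine served as reference agonist and thioperamide as reference antagonist.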

[7] = Tmax in ICR mouse at 50 mg/kg, po measured upto 24 hrs by LC-MS/MS analysis; format: ADME, organism-based; settings: in vivo
How it was run: (§2)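 Female ICR mice, n=3 per group, given test compound orally. Blood sampled at 0.5, 1, 2, 4, 7 and 24 h post dose; plasma levels quantified by LC-MS/MS. Parameters from non-compartmental analysis.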

[8] = AUC (all) in ICR mouse at 2 mg/kg, po measured upto 24 hrs by LC-MS/MS analysis; format: ADME, organism-based; set-up: route oral, dose 2 mg/kg, time <=24; settings: in vivo; how it was run: as §2
[9] = AUC (all) in ICR mouse at 10 mg/kg, po measured upto 24 hrs by LC-MS/MS analysis; format: ADME, organism-based; set-up: route oral, dose 10 mg/kg, time <=24; settings: in vivo; how it was run: as §2
[10] = tested on: Mus musculus; test: Anti-pruritus activity in ICR mouse with histamine-induced itching assessed as reduction of scratching bouts at 10 mg/kg, po administered 30 mins prior to histamine challenge and measured upto 20 mins; format: functional; set-up: scale not given: the % may be the effect or the level left; settings: time 50 min; how it was run: as §1
[11] = Ratio of anti-pruritus activity in ICR mouse with histamine-induced itching assessed as free plasma concentration causing 50% reduction of scratching bouts at 10 mg/kg, po administered 30 mins prior to histamine challenge and measured upto 20 mins to Ic50 for displacement of [3H]-histamine from recombinant mouse histamine H4 receptor expressed in CHO-K1 cell membranes
How it was run: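 Itch model: female ICR mice (n=8-10), back clipped 24 h earlier, dosed orally in 20% hydroxypropyl-β-cyclodextrin 30 min before intradermal histamine (300 nmol, saline). Scratching bouts were videorecorded for 20 min. Free plasma concentration taken at Tmax. Binding used CHO-K1 mouse H4R membranes with [3H]histamine in 50 mM Tris-HCl pH 7.4, 30 min at 27 °C, then filtration and scintillation counting.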

[12] = Protein binding in mouse plasma; format: ADME, cell-free; settings: read-out: PPB (converted)
[13] = Protein binding in human plasma; format: ADME, cell-free; settings: read-out: PPB (converted)

IC50 [1]: 27 nM
IC50 [5]: 290 nM
Activity [6]: inactive
Tmax [7]: 30 min
AUC at 24 h [8]: 251 ng·h/mL
AUC at 24 h [9]: 5400 ng·h/mL
fraction unbound [12]: 0.348
fraction unbound [13]: 0.265
Structure (SMILES): CNC1CN(c2nc3ncc(Br)cc3n3nnnc23)C1
Activity [2]: Active
Activity [3]: Active
Cp(f) [4]: 1.89 µM
Activity [10]: <=50%
Ratio [11]: 3
